# High-throughput results from PubChem BioAssay.
# TLR9-MyD88 block: inhibitors of human TLR9-MyD88 binding; Q9NR96+Q99836; CHO BLA complementation TLR9-MyD88, CCF4 FRET ratio; inhibition, % at 4.98 µM; hit rate 0.21% among 340,000; AID 504734;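 active = inhibition above the mean over all tested compounds plus 3 SD, cut at about 21% in these data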;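 also: 0% = DMSO only wells and 100% = clavulanate BLA inhibitor control wells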
# TLR4 MyD88 comp: inhibitors of human TLR4-MyD88 binding; AID 861; HeLa CL3-4 TLR4/MyD88 BLA complementation, FRET ratio; inhibition, % at 8.4 µM; hit rate 0.18% among 200,000; O00206+Q99836; in the data active = inhibition above about 25%;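 also: 0% = vehicle and 100% = reference inhibitor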
# NOD2 RIPK2 PPI: blocks binding of human NOD2 to RIPK2 | O43353 | CHO BLA complementation NOD2-RIPK2, CCF4 ratio | inhibition, % at 4.98 µM | hit rate 0.38% among 360,000 | AID 624267; in the data active = inhibition above about 21%;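 also: 0% = vehicle only and 100% = reference blocker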
# MC4R antag cAMP: human MC4R antagonism in cAMP assay | MC4R-expressing cells, MTII-stimulated cAMP, LANCE TR-FRET | inhibition, % at 6.5 µM | AID 540295 | P32245 | hit rate 0.48% among 360,000;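 active = inhibition above its plate's cutoff, the mean of tested wells on that plate plus 3 SD, cut at about 29% in these data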;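 also: 0% = Melanotan II alone and 100% = Melanotan II plus saturating MCL0020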
# Target sequence (P32245 whole entry, looked up): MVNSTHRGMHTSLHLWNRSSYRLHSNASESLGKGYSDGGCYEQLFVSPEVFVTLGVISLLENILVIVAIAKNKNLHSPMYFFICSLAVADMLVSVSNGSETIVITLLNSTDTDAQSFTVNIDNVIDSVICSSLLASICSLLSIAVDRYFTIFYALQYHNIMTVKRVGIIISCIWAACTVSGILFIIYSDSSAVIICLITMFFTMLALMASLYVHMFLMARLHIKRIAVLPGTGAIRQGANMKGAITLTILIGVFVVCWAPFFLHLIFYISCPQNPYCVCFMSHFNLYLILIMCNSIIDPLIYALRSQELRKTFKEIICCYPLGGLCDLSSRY
#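 material = U2OS cells stably expressing human melanocortin 4 receptor (MC4R) | also added = Melanotan II challenge | dosing = single nominal compound dose of 6.5 µM | detection = TR-FRET with Eu-cAMP and labeled anti-cAMP, 671 nm | replication = singlicate | timing = compound 30 min, challenge 1 h, detection 1 h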
# MC4R barr agon: human MC4R agonism via beta-arrestin | P32245 | U2OS MC4R beta-arrestin complementation, luminescence; percent of melanotan II response, DMSO zero | activation, % at 8.9 µM | hit rate 0.98% among 360,000;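 active = activation above a per-plate cutoff, the mean activation of sample wells on that plate plus 3 SD, cut at about 8% in these data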
# NTR1 ag: agonists of human neurotensin receptor NTR1; AID 493036; P30989; activation, % at 20 µM; NTR1-U2OS beta-arrestin-GFP spot imaging, agonist mode; hit rate 0.17% among 330,000;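 active = activation at or above 40% of the spot to cytoplasm intensity ratio, with at least 20 cells analyzed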;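 also: 0% = DMSO without peptide and 100% = 100 nM NTR1 peptide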
# cAMP nonselect: counter-screen for MC4R antagonists: nonselective cAMP signaling inhibitors; shares compounds with MC4R antag cAMP; parental U2OS, forskolin cAMP, LANCE TR-FRET; inhibition, % at 6.5 µM; hit rate 26% among 1,600; AID 602193;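 active = mean inhibition over triplicates above the low-control well mean plus 3 SD, set per campaign, cut at about 13% in these data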;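 also: signal is single emission at 671 nm which falls as cellular cAMP rises; 0% = forskolin-stimulated wells and 100% = buffer without forskolin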
# MC4R antag conf: human MC4R cAMP antagonism confirmation; MC4R-expressing cells, MTII-stimulated cAMP, TR-FRET; shares compounds with MC4R antag cAMP; hit rate 27% among 1,600; inhibition, % at 6.5 µM; in the data active = inhibition above about 29%;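 also: 0% = agonist stimulated wells alone and 100% = agonist stimulated wells plus saturating reference antagonist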
# Starred values were filed as active, the others as inactive; / = no result shown; + = active, no number. An excerpt weighted towards active compounds, which were near 1.9% of everything screened.
SMILES,TLR9-MyD88 block,TLR4 MyD88 comp,NOD2 RIPK2 PPI,MC4R antag cAMP,MC4R barr agon,NTR1 ag,cAMP nonselect,MC4R antag conf
CC(C)(C)c1ccc2c(c1)OC(C(=O)N/N=C\c1ccc(-c3cccc(C(=O)O)c3)o1)CO2 (stereo not drawn),-8,/,-4,29*,0,3,-4,-11
COc1ccc(CCN(C(=S)Nc2ccccc2)C2CC(=O)N(c3ccccc3)C2=O)cc1 (stereo not drawn),5,-7,4,22,7,21,/,/
CC(=O)c1cccc(NC(=O)Nc2ccc3c(c2)OCO3)c1,-5,/,2,7,-4,-1,/,/
CC(=O)c1cccc(S(=O)(=O)N2CCC(C(=O)O)CC2)c1,6,-2,-2,-9,4,-2,/,/
CN(C)c1ccnc(Nc2ccc(O)cc2)c1C#N,-12,-11,-4,29*,1,0,-1,3
CCOC(=O)c1c(NC(=O)C2c3ccccc3Oc3ccccc32)sc(C(N)=O)c1C,-2,12,-2,32*,4,15,6,22
Cc1ccc(S(=O)(=O)Nc2cccc3ncccc23)cc1,-3,/,-11,22,2,1,/,/
Oc1ccc(-c2n[nH]c(C(F)(F)F)c2-c2ccccc2)c(O)c1,/,-16,-17,30*,3,5,4,-3
CC(c1ccccc1)N(CC(=O)NC1CCCCC1)S(=O)(=O)c1cccc(C(F)(F)F)c1 (stereo not drawn),-153,-4,-9,17,0,12,/,/
Cc1ccc(C(=O)C(C)OC(=O)c2cc3cc([N+](=O)[O-])ccc3oc2=O)cc1 (stereo not drawn),5,2,-6,33*,-3,5,8,13
O=[N+]([O-])c1cccc(-n2nnnc2CN2CCCC2)c1,-9,2,-3,14,0,0,/,/
COc1ccc(/C=N/Nc2nc(Nc3ccccc3)nc(N3CCCC3)n2)cc1[N+](=O)[O-],0,4,-8,32*,3,2,2,1
O=C(Cn1cc(C(F)(F)F)ccc1=O)NC(c1ccccc1)c1ccccc1,-18,1,-3,36*,-1,1,4,9
O=C(C[n+]1cc(-c2ccccc2)n2c1CCCCC2)c1ccc(Cl)cc1,-5,2,1,3,-3,0,/,/
CSc1ccccc1-c1n[nH]c(=S)o1,-2,2,-12,90*,-2,-1,50*,94*
CN(C)S(=O)(=O)c1ccc(NC(=O)c2ccncc2)cc1,0,-4,-1,1,-1,1,/,/
O=C(Nc1nc2ccccc2s1)c1cccc(S(=O)(=O)N2CCc3ccccc32)c1,7,/,2,8,2,-2,/,/
CCCc1nnc(NC(=O)CCC(=O)N2CCC(Cc3ccccc3)CC2)s1,1,/,-16,-1,-1,2,/,/
O=C(COC(=O)[C@H](Cc1ccccc1)NC(=O)c1ccco1)NC(c1ccccc1)c1ccccc1,5,5,-9,32*,0,2,20*,36*
CC1(C(=O)NS(=O)(=O)c2ccccc2OC(F)(F)F)CCN1C(=O)c1ccccc1 (stereo not drawn),/,/,-9,1,-1,/,/,/
Cc1cccc(C)c1NC(=O)COc1ccccc1C(=O)Nc1ccc(Br)cn1,6,-4,5,33*,3,12,50*,91*
C[C@H](NC(=O)[C@@H]1CCCN1C(=O)[C@@H]1CCCN1C(=O)OC(C)(C)C)c1ccccc1,/,/,-3,/,/,/,/,/
CCOC(=O)CSc1nnc(-c2cccs2)n1-c1ccccc1,2,3,-9,7,-1,-2,/,/
CCOc1c(O)ccc(C2NC(=O)NC(C)=C2C(=O)OC)c1[N+](=O)[O-] (stereo not drawn),-4,13,-1,30*,-3,0,-4,-11
COc1ccc(-c2cc(C(=O)N(C)CC(=O)Nc3cccc(F)c3)c3ccccc3n2)cc1OC,2,/,-9,30*,-1,/,1,1
SMILES,TLR9-MyD88 block,TLR4 MyD88 comp,NOD2 RIPK2 PPI,MC4R antag cAMP,MC4R barr agon,NTR1 ag,cAMP nonselect,MC4R antag conf
Cc1ccc(NC(=O)c2cc(N3C(=O)C=CC3=O)ccc2N2CCOCC2)cc1,19,4,-2,69*,-2,/,9,50*
O=C(CNC(=O)c1ccc(Cl)cc1Cl)OCC(=O)N1CCCC1,-9,/,-8,22,-1,1,/,/
CNc1nc(N/N=C/c2cc([N+](=O)[O-])ccc2F)nc(Nc2ccccc2)n1,1,/,5,47*,-1,/,19*,62*
O=C(NNC(=O)c1cnccn1)c1ccc(Cl)c(Cl)c1,-7,/,-4,9,-3,-1,/,/
CCOC(=O)c1ccc(NC(=O)C2CCN(S(=O)(=O)c3ccccc3)CC2)cc1,-23,-22,4,6,-1,1,/,/
COC(=O)COc1ccc2cc(-c3ccccc3)c(=O)oc2c1,10,/,5,40*,-1,2,24*,56*
COc1ccc(CCn2c(C3CCCCC3)nc3c(c(=O)c4ccccc4n3C)c2=O)cc1,/,/,-6,-10,5,34,/,/
C(=N\Nc1nc2ccccc2s1)/c1cccs1,-18,9,2,10,5,2,/,/
CCNC(=O)C[C@@H]1CC[C@H]2[C@@H](COC[C@H](O)CN2C(=O)C2CC2)O1,/,/,-4,/,/,/,/,/
COc1cccc(-c2cnc3c(NC(C)=O)cc(-c4cccc(C(=O)NCCO)c4)cn23)c1,/,/,-1,20,8,/,/,/
O=C1CCCN1c1ccc(S(=O)(=O)Nc2cccnc2)cc1,-3,10,-13,29*,-2,0,-1,-5
COc1cc(CN2CCCC(N3CCN(c4ccc(F)cc4)CC3)C2)ccc1F (stereo not drawn),-11,/,-7,30*,1,2,0,5
COC(=O)COc1ccc2cc(-c3ccc(OC)cc3)c(=O)oc2c1,-3,/,7,39*,0,2,26*,42*
CNC(=S)N/N=C/c1c(C)nn(-c2ccccc2)c1Cl,-4,-6,-2,12,-1,1,/,/
NC(=O)COc1ccc2cc(-c3ccccc3)c(=O)oc2c1,5,/,1,8,-1,-1,/,/
CCC(=O)c1ccc(OCC(=O)Nc2cccc(S(=O)(=O)N3CCCCCC3)c2)cc1,-7,/,1,7,-4,2,/,/
O=C1c2cccc([N+](=O)[O-])c2C(=O)N1c1ccccc1,-5,-10,0,30*,-4,-1,9,21
O=C(CNC(=O)c1ccc(Cl)cc1Cl)OCn1nnc2ccccc2c1=O,-5,/,1,32*,-2,0,17*,21
